Assay results: ChEMBL document CHEMBL6096643 (Bioorg Med Chem, 2024)
Calls of active or inactive are those of the source. The rule behind the calls is not given here.

Legend:
[1] = Inhibition of bovine brain tubulin polymerization preincubated for 15 mins followed by GTP addition and measured after 20 mins; design: species or system Bos taurus
[2] = target: T1, Tubulin (Homo sapiens) (UniProt P68371+Q9H4B7+P0DPH7+P68366+Q13509+Q71U36+P04350+Q3ZCM7+P07437+P68363+Q9BQE3+Q6PEY2+Q13885+Q9BVA1+Q9BUF5); assay: Inhibition of [3H]colchicine binding to tubulin (unknown origin) at 5 uM relative to control; type: protein-complex assay
Outline: (§1)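 Tubulin at 1.0 μM (0.1 mg/mL), [3H]colchicine at 5.0 μM, compounds at 5 or 50 μM. Bound colchicine measured by DEAE-cellulose filter method; triplicate experiments.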

[3] = target: T1, Tubulin (Homo sapiens); assay: Inhibition of [3H]colchicine binding to tubulin (unknown origin) at 50 uM relative to control; type: protein-complex assay; outline: as §1
[4] = Cytotoxicity against human HPDE cells measured after 48 hrs by CellTiter 96 Aqueous One Solution Cell Proliferation Assay; type: toxicity, cell-based
[5] = tested on: MCF7; assay: Antiproliferative activity against human MCF7 cells assessed as cell growth inhibition measured after 48 hrs by sulforhodamine B assay; type: functional, cell-based; conditions: MCF7, 48 h
Outline: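 MCF-7 cells grown 24 h without drug, then 48 h with varying compound concentrations. Total cell protein measured by sulforhodamine B assay; IC50 for growth inhibition derived.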

[6] = Disruption of microtubule network in rat A10 cells incubated for 18 hrs by fluorescence microscopic analysis; type: cell-based
Outline: (§2)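 A-10 cells on glass coverslips exposed to a range of compound concentrations for 18 h. Cells fixed, microtubules stained with β-tubulin antibody, nuclei with DAPI, then viewed by fluorescence microscopy. Microtubule loss estimated visually, EC50 taken from dose-response curves, two independent experiments.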

[7] = tested on: A10; assay: Disruption of microtubule network in rat A10 cells at 15 uM incubated for 18 hrs by fluorescence microscopic analysis; type: cell-based; outline: as §2
[8] = tested on: HCT-116; assay: Cytotoxicity against human HCT-116 cells measured after 48 hrs by CellTiter 96 Aqueous One Solution Cell Proliferation Assay; type: functional, cell-based; conditions: HCT-116, 48 h
[9] = tested on: A10; assay: Disruption of microtubule network in rat A10 cells at 20 uM incubated for 18 hrs by fluorescence microscopic analysis; type: cell-based; outline: as §2
[10] = tested on: MIA PaCa-2; assay: Cytotoxicity against human MIA PaCa-2 cells at 1.562 to 100 uM measured after 48 hrs by CellTiter 96 Aqueous One Solution Cell Proliferation Assay; type: functional, cell-based; conditions: dose 1.562-100 µM
[11] = tested on: A10; assay: Disruption of microtubule network in rat A10 cells at 2.5 uM incubated for 18 hrs by fluorescence microscopic analysis; type: cell-based
Outline: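 Rat A-10 cells grown on glass coverslips, exposed 18 h to a range of compound concentrations (single-concentration image at 2.5 μM), then fixed. Microtubules stained by indirect immunofluorescence with β-tubulin antibody, nuclei with 4,6-diamidino-2-phenylindole. Interphase microtubule loss scored visually by fluorescence microscopy against vehicle control.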

SMILES	IC50 [1] [µM]	inhibition [2]	inhibition [3]	IC50 at 48 h [4] [µM]	IC50 [5] [µM]	EC50 [6] [µM]	Activity [7]	IC50 [8] [µM]	Activity [9]	Activity [10]	Activity [11]
COc1ccc(C(=O)c2cc(OC)c(OC)c(OC)c2)cc1O [PHENSTATIN]	1	86%	inactive	> 50							
COc1cc(/C=C\c2cnc(OC)c(B(O)O)c2)cc(OC)c1OC	30	inactive	inactive	> 50	0.39	9	Active	< 5			
COc1ccc(/C=C\c2cc(OC)c(OC)c(OC)c2)cc1B(O)O	1.5		99%	> 50		0.058					
COc1ccc(/C=C\c2cc(OC)c(OC)c(OC)c2)cc1O [COMBRETASTATIN A4]				> 50		< 0.025					
COc1cc(/C=C\c2ccc(B(O)O)cc2)cc(OC)c1OC	10	6.4%	77%	> 50	0.48	4		< 5	Active		
COc1cc(/C=C\c2cccc(B(O)O)c2)cc(OC)c1OC	27	inactive	inactive	> 50	0.85	9		< 5			
COc1cc(C(=O)c2cnc(OC)c(B(O)O)c2)cc(OC)c1OC	> 40	inactive	inactive	> 50	> 2.5	> 50					
COc1cc(/C=C\c2ccccc2B(O)O)cc(OC)c1OC	> 40	inactive	inactive	> 50	> 2.5	51		< 5		Active; Compound Showed Less Toxicity Than Hct-116 Cells	
COc1ccc(C(=O)c2cc(OC)c(OC)c(OC)c2)cc1B(O)O	12	21%	59%	> 50	0.3	5				Active; Compound Showed Less Toxicity Than Hct-116 Cells	Active
